For 16 compounds, IC50 and Ratio IC50 results are on record in ChEMBL document CHEMBL4138235, “Discovery of aliphatic-chain hydroxamates containing indole derivatives with potent class I histone deacetylase inhibitory activities” (Eur J Med Chem, 2018).

pIC50: −log10 of the molar value.

For assay [1], the system named is A549. Description: Cytotoxicity against human A549 cells assessed as growth inhibition after 48 hrs by SRB assay. The assay is classed as functional, cell-based. The settings on record: A549, 48 h.
The test system of assay [2] is PC-3. Description: Cytotoxicity against human PC3 cells assessed as growth inhibition after 48 hrs by SRB assay. The assay is classed as functional, cell-based. The settings on record: PC-3, 48 h.
Assay [3] can be described thus: Inhibition of class 1 HDAC in human HeLa nuclear extracts using Boc-Lys(Ac)-AMC as substrate preincubated for 5 mins followed by substrate addition measured after 30 mins by fluorescence assay.
The target of assay [4] is T1, Protein deacetylase HDAC6 (Homo sapiens, UniProt Q9UBN7).
T1 sequence (Q9UBN7 whole entry): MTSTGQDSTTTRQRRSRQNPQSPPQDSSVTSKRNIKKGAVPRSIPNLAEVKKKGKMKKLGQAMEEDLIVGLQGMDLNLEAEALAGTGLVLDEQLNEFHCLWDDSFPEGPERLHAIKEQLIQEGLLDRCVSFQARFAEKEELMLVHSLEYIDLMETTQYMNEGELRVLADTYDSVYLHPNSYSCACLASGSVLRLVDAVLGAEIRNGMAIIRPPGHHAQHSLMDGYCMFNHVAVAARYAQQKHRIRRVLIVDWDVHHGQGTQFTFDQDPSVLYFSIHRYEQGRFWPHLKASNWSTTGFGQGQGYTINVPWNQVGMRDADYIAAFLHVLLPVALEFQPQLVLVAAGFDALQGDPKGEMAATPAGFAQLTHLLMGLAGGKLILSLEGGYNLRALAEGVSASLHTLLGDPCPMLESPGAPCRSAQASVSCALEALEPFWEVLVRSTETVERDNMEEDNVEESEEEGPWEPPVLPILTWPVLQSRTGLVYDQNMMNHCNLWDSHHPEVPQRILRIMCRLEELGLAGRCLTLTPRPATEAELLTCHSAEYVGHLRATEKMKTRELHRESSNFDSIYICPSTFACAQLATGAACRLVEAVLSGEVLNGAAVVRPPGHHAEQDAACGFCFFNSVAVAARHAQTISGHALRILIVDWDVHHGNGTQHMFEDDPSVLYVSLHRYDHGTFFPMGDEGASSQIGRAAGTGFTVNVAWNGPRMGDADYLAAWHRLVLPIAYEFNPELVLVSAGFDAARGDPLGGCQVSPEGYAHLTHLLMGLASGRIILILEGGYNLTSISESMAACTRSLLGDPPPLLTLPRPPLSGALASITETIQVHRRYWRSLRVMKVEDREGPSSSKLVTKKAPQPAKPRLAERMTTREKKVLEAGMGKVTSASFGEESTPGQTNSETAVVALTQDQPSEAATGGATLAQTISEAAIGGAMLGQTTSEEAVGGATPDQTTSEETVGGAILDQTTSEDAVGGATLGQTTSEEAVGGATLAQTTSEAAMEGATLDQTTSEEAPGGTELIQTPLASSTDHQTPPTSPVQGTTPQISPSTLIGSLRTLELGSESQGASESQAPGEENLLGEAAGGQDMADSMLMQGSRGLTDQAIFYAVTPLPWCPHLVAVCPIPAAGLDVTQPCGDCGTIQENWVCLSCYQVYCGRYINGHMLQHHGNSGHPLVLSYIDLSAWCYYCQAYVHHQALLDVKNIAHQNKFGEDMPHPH
Description: Inhibition of N-terminal GST-tagged human HDAC6 using Boc-Lys(Ac)-AMC as substrate preincubated for 5 mins followed by substrate addition measured after 30 mins by fluorescence assay.

Assay [5] concerns the target T2, Histone deacetylase 8 (Homo sapiens, UniProt Q9BY41).
T2 sequence (Q9BY41 whole entry): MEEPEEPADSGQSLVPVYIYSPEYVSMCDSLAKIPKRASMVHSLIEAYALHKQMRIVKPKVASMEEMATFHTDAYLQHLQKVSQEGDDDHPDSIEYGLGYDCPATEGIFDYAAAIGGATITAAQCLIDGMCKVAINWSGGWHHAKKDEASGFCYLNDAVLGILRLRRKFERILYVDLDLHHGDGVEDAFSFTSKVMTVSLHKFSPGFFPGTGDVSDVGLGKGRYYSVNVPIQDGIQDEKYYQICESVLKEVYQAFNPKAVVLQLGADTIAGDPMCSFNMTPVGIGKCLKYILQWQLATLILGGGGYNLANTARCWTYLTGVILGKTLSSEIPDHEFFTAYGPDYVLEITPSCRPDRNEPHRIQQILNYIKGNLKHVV
Description: Inhibition of C-terminal His-tagged recombinant human HDAC8 (1 to 377 residues) expressed in baculovirus infected Sf9 insect cells using Boc-Lys(TFA)-AMC as substrate preincubated for 5 mins followed by substrate addition measured after 30 mins by fluorescence assay.

For assay [6], the target named is T3, Histone deacetylase 2 (Homo sapiens, UniProt Q92769). As to the kind of experiment: biochemical. The assay is classed as cell-based, Sf9.
For assay [7], the target named is Histone deacetylase 5 (Homo sapiens, UniProt Q9UQL6). Description: Inhibition of full length recombinant human HDAC5 preincubated for 5 mins followed by substrate addition measured after 30 mins by fluorescence assay.
Assay [8] has as its target T4, Histone deacetylase 7 (Homo sapiens, UniProt Q8WUI4).
T4 sequence (Q8WUI4 whole entry): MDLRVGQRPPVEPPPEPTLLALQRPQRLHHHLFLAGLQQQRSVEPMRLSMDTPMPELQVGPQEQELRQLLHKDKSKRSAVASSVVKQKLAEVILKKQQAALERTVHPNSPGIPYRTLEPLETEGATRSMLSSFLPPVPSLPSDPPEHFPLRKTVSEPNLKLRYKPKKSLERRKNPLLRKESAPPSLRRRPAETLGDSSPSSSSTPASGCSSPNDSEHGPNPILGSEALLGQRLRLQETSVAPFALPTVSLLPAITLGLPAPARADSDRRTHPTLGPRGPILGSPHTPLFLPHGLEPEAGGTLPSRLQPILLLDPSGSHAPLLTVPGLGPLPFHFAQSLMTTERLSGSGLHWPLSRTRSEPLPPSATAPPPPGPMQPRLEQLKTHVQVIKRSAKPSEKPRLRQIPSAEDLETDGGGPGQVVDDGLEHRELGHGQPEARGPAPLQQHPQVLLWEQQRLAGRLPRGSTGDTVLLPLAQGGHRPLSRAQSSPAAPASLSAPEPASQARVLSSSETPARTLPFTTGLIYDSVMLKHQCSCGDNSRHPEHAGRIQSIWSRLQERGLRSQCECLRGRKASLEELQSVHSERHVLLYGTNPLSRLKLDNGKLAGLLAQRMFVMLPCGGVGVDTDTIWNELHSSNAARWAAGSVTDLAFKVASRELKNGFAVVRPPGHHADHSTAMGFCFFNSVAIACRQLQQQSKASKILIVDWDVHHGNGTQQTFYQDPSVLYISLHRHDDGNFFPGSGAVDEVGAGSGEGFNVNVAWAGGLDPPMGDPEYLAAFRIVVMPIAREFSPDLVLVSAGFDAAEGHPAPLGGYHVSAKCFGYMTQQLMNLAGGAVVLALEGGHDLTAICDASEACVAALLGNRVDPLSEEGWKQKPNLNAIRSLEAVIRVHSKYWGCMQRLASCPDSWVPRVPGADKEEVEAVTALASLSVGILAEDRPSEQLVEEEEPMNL
As to the kind of experiment: Inhibition of N-terminal GST-tagged human HDAC7 expressed in baculovirus infected Sf9 insect cells preincubated for 5 mins followed by substrate addition measured after 30 mins by fluorescence assay.

For assay [9], the species on record is Homo sapiens. As to the kind of experiment: Potency index, ratio of SAHA IC50 to test compound IC50 for class 1 HDAC in human HeLa nuclear extracts. An outline of the steps:
(§1)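 Fluorogenic deacetylase assay in 15 mM Tris-HCl pH 8.1, 0.25 mM EDTA, 250 mM NaCl, 10% glycerol. Enzyme and compound preincubated 5 min at 30 °C. Substrates: Boc-Lys(Ac)-AMC for HeLa extract, Boc-Lys(TFA)-AMC for HDAC8, KI 177 for HDAC1/2. Reaction ran 30 min at 30 °C, then trypsin with SAHA developed it 20 min; read at ex 355/em 460 nm. 0.1% DMSO set as 100% and 2 µM SAHA as 0%; run in triplicate; IC50 ratios relative to SAHA.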

Assay [10] has as its target Histone deacetylase 4 (Homo sapiens, UniProt P56524). Description: Inhibition of N-terminal GST/C-terminal His-tagged recombinant human HDAC4 (648 to 1057 residues) expressed in baculovirus infected Sf9 insect cells using Boc-Lys(TFA)-AMC as substrate preincubated for 5 mins followed by substrate addition measured after 30 mins by fluorescence assay.
In assay [11] the target is Histone deacetylase 1 (Homo sapiens, UniProt Q13547). Description: Inhibition of C-terminal FLAG/His-tagged full length recombinant human HDAC1 expressed in baculovirus infected Sf9 insect cells using KI 177 as substrate preincubated for 5 mins followed by substrate addition measured after 30 mins by fluorescence assay.
Assay [12] deals with Histone deacetylase 3/Nuclear receptor corepressor 2 (HDAC3/NCoR2) (Homo sapiens, UniProt O15379). Description: Inhibition of C-terminal His-tagged/N-terminal GST-tagged full length recombinant human HDAC3/NcoR2 expressed in baculovirus infected Sf9 insect cells using KI 177 as substrate preincubated for 5 mins followed by substrate addition measured after 30 mins by fluorescence assay.

Assay [13] has as its target Histone deacetylase 9 (Homo sapiens, UniProt Q9UKV0). Description: Inhibition of C-terminal His-tagged recombinant human HDAC9 expressed in baculovirus infected Sf9 insect cells preincubated for 5 mins followed by substrate addition measured after 30 mins by fluorescence assay.
The target of assay [14] is T3, Histone deacetylase 2. As to the kind of experiment: Potency index, ratio of SAHA IC50 to test compound IC50 for full length recombinant human HDAC2 expressed in baculovirus infected Sf9 insect cells. The method, boiled down: as §1

T3 sequence (Q92769 whole entry): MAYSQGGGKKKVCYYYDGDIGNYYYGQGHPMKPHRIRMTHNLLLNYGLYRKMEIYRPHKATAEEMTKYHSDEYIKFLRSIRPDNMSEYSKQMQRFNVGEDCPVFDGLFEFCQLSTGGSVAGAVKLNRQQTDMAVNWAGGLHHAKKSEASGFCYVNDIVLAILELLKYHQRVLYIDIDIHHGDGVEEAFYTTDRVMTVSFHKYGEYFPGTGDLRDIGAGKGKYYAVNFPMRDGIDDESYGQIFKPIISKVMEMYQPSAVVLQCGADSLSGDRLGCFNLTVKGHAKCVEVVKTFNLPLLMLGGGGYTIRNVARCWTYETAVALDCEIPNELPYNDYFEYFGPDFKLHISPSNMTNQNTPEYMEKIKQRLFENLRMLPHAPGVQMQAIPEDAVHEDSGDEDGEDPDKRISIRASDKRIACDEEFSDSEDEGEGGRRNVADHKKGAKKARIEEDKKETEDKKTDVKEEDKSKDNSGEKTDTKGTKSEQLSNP
Sequence of Histone deacetylase 4 (P56524 whole entry, the tested form may be a part): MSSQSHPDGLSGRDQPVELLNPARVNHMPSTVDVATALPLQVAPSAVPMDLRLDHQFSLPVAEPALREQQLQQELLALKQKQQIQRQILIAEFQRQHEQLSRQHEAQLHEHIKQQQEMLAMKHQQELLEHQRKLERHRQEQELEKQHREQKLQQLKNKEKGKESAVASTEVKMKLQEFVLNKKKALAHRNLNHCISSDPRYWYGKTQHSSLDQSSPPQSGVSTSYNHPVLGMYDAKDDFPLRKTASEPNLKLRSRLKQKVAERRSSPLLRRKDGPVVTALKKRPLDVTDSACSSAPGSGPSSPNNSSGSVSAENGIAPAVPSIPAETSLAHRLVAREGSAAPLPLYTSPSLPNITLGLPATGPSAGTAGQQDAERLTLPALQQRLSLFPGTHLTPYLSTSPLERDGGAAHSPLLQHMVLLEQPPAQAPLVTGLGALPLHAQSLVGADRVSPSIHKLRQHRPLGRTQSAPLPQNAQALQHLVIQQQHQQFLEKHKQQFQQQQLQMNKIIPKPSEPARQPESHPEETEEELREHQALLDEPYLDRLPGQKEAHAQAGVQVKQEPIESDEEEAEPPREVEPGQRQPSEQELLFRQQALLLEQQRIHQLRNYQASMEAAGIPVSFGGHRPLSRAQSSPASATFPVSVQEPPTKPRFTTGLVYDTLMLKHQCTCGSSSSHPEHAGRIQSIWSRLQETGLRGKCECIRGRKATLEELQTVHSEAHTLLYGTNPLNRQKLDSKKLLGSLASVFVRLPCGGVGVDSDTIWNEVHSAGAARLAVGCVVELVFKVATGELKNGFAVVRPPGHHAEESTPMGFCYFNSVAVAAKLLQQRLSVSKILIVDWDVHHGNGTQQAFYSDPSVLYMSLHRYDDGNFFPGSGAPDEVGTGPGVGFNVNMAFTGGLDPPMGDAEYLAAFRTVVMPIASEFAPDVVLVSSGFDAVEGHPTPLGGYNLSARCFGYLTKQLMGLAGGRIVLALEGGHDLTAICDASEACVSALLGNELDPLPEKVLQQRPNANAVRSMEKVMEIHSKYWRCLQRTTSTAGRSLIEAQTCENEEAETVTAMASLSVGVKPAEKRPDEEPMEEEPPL
Sequence of Histone deacetylase 1 (Q13547 whole entry): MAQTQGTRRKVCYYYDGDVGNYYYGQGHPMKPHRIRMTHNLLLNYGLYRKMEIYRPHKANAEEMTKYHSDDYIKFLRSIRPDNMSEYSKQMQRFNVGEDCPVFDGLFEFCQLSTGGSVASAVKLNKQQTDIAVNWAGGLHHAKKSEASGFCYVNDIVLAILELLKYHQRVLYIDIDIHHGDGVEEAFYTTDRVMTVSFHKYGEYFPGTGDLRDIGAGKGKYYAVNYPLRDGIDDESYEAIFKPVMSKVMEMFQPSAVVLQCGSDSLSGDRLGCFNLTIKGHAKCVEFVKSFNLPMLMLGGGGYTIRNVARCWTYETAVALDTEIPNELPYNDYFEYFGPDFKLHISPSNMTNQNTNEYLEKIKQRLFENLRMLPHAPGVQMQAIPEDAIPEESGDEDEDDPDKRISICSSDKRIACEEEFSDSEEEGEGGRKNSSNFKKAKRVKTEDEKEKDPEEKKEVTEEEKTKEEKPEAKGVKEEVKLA
Sequence of Histone deacetylase 9 (Q9UKV0 whole entry): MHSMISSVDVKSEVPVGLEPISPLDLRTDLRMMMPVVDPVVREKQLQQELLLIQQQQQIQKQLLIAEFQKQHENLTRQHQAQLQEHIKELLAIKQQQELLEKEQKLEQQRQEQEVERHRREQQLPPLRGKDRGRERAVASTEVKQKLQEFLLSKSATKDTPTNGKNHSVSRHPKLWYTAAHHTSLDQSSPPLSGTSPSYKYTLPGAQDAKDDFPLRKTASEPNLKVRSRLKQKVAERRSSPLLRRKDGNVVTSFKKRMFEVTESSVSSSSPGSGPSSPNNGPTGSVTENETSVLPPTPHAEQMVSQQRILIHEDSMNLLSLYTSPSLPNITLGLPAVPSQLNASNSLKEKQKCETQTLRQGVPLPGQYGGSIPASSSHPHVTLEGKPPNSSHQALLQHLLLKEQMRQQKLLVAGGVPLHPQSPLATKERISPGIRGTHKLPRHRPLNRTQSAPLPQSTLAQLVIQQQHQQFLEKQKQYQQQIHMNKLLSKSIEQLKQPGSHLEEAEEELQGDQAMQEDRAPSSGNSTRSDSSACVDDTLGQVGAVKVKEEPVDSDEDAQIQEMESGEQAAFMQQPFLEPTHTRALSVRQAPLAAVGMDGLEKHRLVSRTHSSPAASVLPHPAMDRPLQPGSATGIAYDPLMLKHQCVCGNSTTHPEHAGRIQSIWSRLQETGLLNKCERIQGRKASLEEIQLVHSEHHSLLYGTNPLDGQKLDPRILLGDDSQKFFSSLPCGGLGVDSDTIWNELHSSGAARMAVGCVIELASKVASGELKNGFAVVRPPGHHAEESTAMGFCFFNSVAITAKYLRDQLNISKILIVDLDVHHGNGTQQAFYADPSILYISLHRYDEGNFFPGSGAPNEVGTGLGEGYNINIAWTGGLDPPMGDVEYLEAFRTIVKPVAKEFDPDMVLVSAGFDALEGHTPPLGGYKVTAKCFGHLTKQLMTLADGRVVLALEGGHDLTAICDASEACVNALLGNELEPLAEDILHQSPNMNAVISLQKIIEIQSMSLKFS
Sequence of Histone deacetylase 5 (Q9UQL6 whole entry): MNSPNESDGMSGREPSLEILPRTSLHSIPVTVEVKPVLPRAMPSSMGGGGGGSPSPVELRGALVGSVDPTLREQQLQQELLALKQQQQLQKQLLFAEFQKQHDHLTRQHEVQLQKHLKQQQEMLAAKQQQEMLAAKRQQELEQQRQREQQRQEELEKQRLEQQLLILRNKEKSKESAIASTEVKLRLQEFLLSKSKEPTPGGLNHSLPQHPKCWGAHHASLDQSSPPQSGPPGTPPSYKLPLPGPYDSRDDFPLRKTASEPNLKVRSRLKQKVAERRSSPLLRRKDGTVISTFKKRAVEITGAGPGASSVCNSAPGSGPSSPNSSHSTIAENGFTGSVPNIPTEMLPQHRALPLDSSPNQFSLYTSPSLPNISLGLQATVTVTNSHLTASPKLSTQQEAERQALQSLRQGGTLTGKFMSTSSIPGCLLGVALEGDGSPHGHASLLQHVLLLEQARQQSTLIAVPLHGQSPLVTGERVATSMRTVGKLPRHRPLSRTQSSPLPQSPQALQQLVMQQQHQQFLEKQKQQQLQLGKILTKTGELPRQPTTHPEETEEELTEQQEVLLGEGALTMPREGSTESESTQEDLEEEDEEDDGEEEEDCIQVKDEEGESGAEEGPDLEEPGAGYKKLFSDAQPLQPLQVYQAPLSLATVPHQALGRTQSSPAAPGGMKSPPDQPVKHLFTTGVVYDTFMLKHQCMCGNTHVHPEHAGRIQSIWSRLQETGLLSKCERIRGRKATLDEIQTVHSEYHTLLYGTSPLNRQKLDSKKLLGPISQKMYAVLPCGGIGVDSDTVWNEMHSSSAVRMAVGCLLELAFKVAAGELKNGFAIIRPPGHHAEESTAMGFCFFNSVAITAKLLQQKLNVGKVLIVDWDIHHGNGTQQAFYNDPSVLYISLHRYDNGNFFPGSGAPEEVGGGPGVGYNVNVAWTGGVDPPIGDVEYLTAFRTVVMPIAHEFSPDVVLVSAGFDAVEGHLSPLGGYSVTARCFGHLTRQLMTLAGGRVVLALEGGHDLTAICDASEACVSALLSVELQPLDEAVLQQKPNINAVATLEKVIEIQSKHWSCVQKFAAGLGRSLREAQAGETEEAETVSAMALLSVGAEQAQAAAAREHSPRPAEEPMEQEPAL

`COc1cc2ccn(CCOc3ccccc3NC(=O)CCCCCCC(=O)NO)c2c(OC)c1OC`: the pIC50 in [1] is 5.23; in assay [2], 5.25; in [3], 6.96.

In the case of `COc1cc2ccn(CCCCOc3cccc(NC(=O)CCCCCCC(=O)NO)c3)c2c(OC)c1OC`, the pIC50 in assay [1] is 5.62; in assay [4] it was 8.07; in assay [5], 6.12; in assay [6], 6.00; in [7] it was under 5.00; in assay [2], 5.68. For the same compound, the pIC50 in assay [8] was under 5.00; in assay [10], under 5.00; in [11], 7.53; in assay [3], 7.75; in assay [12], 6.97; in assay [13], under 5.00. Also, the Ratio IC50 in assay [9] is 2 to 5.

`O=C(CCCCCCC(=O)Nc1cccc(OCCn2ccc3cc(Br)ccc32)c1)NO` gave a pIC50 in [3] of 7.38.

Take `COc1cc2ccn(CCCCOc3ccc(NC(=O)CCCCCCC(=O)NO)cc3)c2c(OC)c1OC`: the results for the pIC50 in [1], in assay [2] and in [3] were 5.01, 5.11 and 7.33, respectively.

`COc1cc2ccn(CCCOc3cccc(NC(=O)CCCCCCC(=O)NO)c3)c2c(OC)c1OC`: the pIC50 in assay [1] was 5.57; in assay [2], 5.57; in assay [3], 7.65. Also, in [9], the Ratio IC50 lay within 2 to 5.

With `COc1cc2ccn(CCCOc3ccc(NC(=O)CCCCCCC(=O)NO)cc3)c2c(OC)c1OC`, the results for the pIC50 in assay [1], in assay [2] and in assay [3] were 5.23, 5.16 and 6.86, respectively.

As to `COc1ccc2c(ccn2CCOc2cccc(NC(=O)CCCCCCCC(=O)NO)c2)c1`, in [3], the pIC50 was 7.40.

On to `COc1cc2ccn(CCCOc3ccccc3NC(=O)CCCCCCC(=O)NO)c2c(OC)c1OC`, for which the results for the pIC50 in assay [1], in assay [2] and in [3] were 5.30, 5.41 and 6.95, respectively.

Consider `COc1cccc2ccn(CCOc3cccc(NC(=O)CCCCCCC(=O)NO)c3)c12`, for which the pIC50 in assay [1] was 5.72; in [2], 5.85; in assay [3], 7.87.

With `COc1ccc2ccn(CCOc3cccc(NC(=O)CCCCCCC(=O)NO)c3)c2c1`, the pIC50 in assay [1] is 5.38; in assay [2], 5.74; in [3], 7.83.

As for `COc1cc2ccn(CCOc3cccc(NC(=O)CCCCCCC(=O)NO)c3)c2c(OC)c1OC`, the pIC50 in assay [1] is 5.62; in [4] it was 8.02; in [5], 6.38; in assay [6], 6.95; in assay [7] it was under 5.00; in assay [2] it was 5.89. In addition, the pIC50 in [8] was under 5.00; in assay [10] it was under 5.00; in [11], 7.95; in [3], 7.94; in assay [12] it was 7.14; in assay [13], under 5.00. Also, the Ratio IC50 in [14] was 2; in assay [9], 2 to 5.

With `O=C(CCCCCCC(=O)Nc1cccc(OCCn2ccc3ccccc32)c1)NO`, the pIC50 in [3] was 7.64.

Regarding `COc1cc2ccn(CCOc3ccc(NC(=O)CCCCCCC(=O)NO)cc3)c2c(OC)c1OC`, the values for the pIC50 in assay [1], in assay [2] and in [3] were 5.31, 5.36 and 7.24, respectively.

As for `COc1cc2ccn(CCCCOc3ccccc3NC(=O)CCCCCCC(=O)NO)c2c(OC)c1OC`, the values for the pIC50 in assay [1], in assay [2] and in [3] were 5.32, 5.62 and 6.95, respectively.

On to `COc1ccc2c(ccn2CCOc2cccc(NC(=O)CCCCCCCCC(=O)NO)c2)c1`, for which the pIC50 in assay [3] is 6.53.

The compound `COc1ccc2c(ccn2CCOc2cccc(NC(=O)CCCCC(=O)NO)c2)c1` showed a pIC50 in [3] of 6.73.
